Measured values from ChEMBL document CHEMBL5247578, “Effective synthesis of benzimidazoles-imidazo[1,2-a]pyrazine conjugates: A comparative study of mono-and bis-benzimidazoles for antitumor activity” (Eur J Med Chem, 2019).

How the values were obtained:
SN12C = experiment: Antiproliferative activity against human SN12C cells assessed as cell growth at 0.0000001 M incubated for 48 hrs by SRB assay relative to control; format: functional; details: dose 100 nM, read-out: Activity
HT-29 = experiment: Antiproliferative activity against human HT-29 cells assessed as cell growth at 0.00001 M incubated for 48 hrs by SRB assay relative to control; format: functional; details: read-out: Activity
How it was run: (§1)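 NCI-60 five-dose screen (10^-4 to 10^-8 M). Cells grown in RPMI 1640 with 5% FBS and 2 mM L-glutamine, plated at 5,000-40,000 cells/well and preincubated 24 h. Drug given from DMSO stock, then 48 h at 37 °C, 5% CO2. For adherent lines, cells fixed with cold TCA, SRB-stained and read at 515 nm. Percent growth taken against time-zero and untreated control.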

NCI-H522 = experiment: Growth inhibition against human NCI-H522 cells assessed as total growth inhibitory concentration incubated for 48 hrs by sulforhodamine B assay; format: functional
SW-620 [1] = experiment: Antiproliferative activity against human SW620 cells assessed as cell growth at 0.00000001 M incubated for 48 hrs by SRB assay relative to control; format: functional; details: dose 10 nM, read-out: Activity
IGROV-1 [2] = experiment: Antiproliferative activity against human IGROV-1 cells assessed as cell growth at 0.0001 M incubated for 48 hrs by SRB assay relative to control; format: functional; details: read-out: Activity
UO-31 = experiment: Growth inhibition against human UO-31 cells assessed as total growth inhibitory concentration incubated for 48 hrs by sulforhodamine B assay; format: functional
TK-10 = experiment: Growth inhibition against human TK-10 cells incubated for 48 hrs by sulforhodamine B assay; format: functional
MDA-MB-231 [3] = experiment: Antiproliferative activity against human MDA-MB-231 cells assessed as cell growth at 0.00001 M incubated for 48 hrs by SRB assay relative to control; format: functional; details: read-out: Activity
SNB-75 = experiment: Antiproliferative activity against human SNB-75 cells assessed as cell growth at 0.000001 M incubated for 48 hrs by SRB assay relative to control; format: functional; details: read-out: Activity
NCI-H322M [4] = experiment: Antiproliferative activity against human NCI-H322M cells assessed as cell growth at 0.0001 M incubated for 48 hrs by SRB assay relative to control; format: functional; details: read-out: Activity
HCC 2998 = experiment: Growth inhibition against human HCC 2998 cells assessed as total growth inhibitory concentration incubated for 48 hrs by sulforhodamine B assay; format: functional
NCI-H460 = experiment: Antiproliferative activity against human NCI-H460 cells assessed as cell growth at 0.0001 M incubated for 48 hrs by SRB assay relative to control; format: functional; details: read-out: Activity
SK-MEL-2 = experiment: Antiproliferative activity against human SK-MEL-2 cells assessed as cell growth at 0.0000001 M incubated for 48 hrs by SRB assay relative to control; format: functional; details: dose 100 nM, read-out: Activity
Malme-3M [5] = experiment: Antiproliferative activity against human Malme-3M cells assessed as cell growth at 0.000001 M incubated for 48 hrs by SRB assay relative to control; format: functional; details: read-out: Activity
IGROV-1 [6] = experiment: Antiproliferative activity against human IGROV-1 cells assessed as cell growth at 0.00000001 M incubated for 48 hrs by SRB assay relative to control; format: functional; details: dose 10 nM, read-out: Activity
SW-620 [7] = experiment: Antiproliferative activity against human SW620 cells assessed as cell growth at 0.000001 M incubated for 48 hrs by SRB assay relative to control; format: functional; details: read-out: Activity
CAKI-1 [8] = experiment: Growth inhibition against human CAKI-1 cells assessed as total growth inhibitory concentration incubated for 48 hrs by sulforhodamine B assay; format: functional
CAKI-1 [9] = experiment: Antiproliferative activity against human CAKI-1 cells assessed as cell growth at 0.00001 M incubated for 48 hrs by SRB assay relative to control; format: functional; details: read-out: Activity
How it was run: (§2)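 NCI-60 five-dose screen over 10^-4–10^-8 M (10-fold dilutions). Cells grown in RPMI 1640 with 5% FBS and 2 mM L-glutamine, seeded at 5,000–40,000 cells/well and preincubated 24 h. Drug from DMSO stock, 48 h at 37 °C, 5% CO2. Adherent cells TCA-fixed and stained with 0.4% SRB; A515 read. Percent growth = (Ti−Tz)/(C−Tz)×100, or (Ti−Tz)/Tz×100 when Ti<Tz.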

DU-145 = experiment: Antiproliferative activity against human DU-145 cells assessed as cell growth inhibition by measuring lethal concentration incubated for 48 hrs by sulforhodamine B assay; format: functional; details: read-out: LC50 (the source's name)
NCI/ADR-RES = experiment: Antiproliferative activity against human NCI/ADR-RES cells assessed as cell growth at 0.00001 M incubated for 48 hrs by SRB assay relative to control; format: functional; details: read-out: Activity
NCI-H322M [10] = experiment: Growth inhibition against human NCI-H322M cells incubated for 48 hrs by sulforhodamine B assay; format: functional
HOP-62 = experiment: Antiproliferative activity against human HOP-62 cells assessed as cell growth at 0.00001 M incubated for 48 hrs by SRB assay relative to control; format: functional; details: read-out: Activity; how it was run: as §1
Malme-3M [11] = experiment: Growth inhibition against human Malme-3M cells incubated for 48 hrs by sulforhodamine B assay; format: functional
M14 = experiment: Antiproliferative activity against human M14 cells assessed as cell growth at 0.00001 M incubated for 48 hrs by SRB assay relative to control; format: functional; details: read-out: Activity
CCRF-CEM [12] = experiment: Growth inhibition against human CCRF-CEM cells incubated for 48 hrs by sulforhodamine B assay; format: functional
SNB-19 = experiment: Growth inhibition against human SNB-19 cells incubated for 48 hrs by sulforhodamine B assay; format: functional
SF-268 = experiment: Growth inhibition against human SF-268 cells incubated for 48 hrs by sulforhodamine B assay; format: functional
SF-295 = experiment: Antiproliferative activity against human SF-295 cells assessed as cell growth at 0.0000001 M incubated for 48 hrs by SRB assay relative to control; format: functional; details: dose 100 nM, read-out: Activity
SW-620 [13] = experiment: Antiproliferative activity against human SW620 cells assessed as cell growth at 0.0000001 M incubated for 48 hrs by SRB assay relative to control; format: functional; details: dose 100 nM, read-out: Activity
UACC-257 [14] = experiment: Antiproliferative activity against human UACC-257 cells assessed as cell growth at 0.0001 M incubated for 48 hrs by SRB assay relative to control; format: functional; details: read-out: Activity
SW-620 [15] = experiment: Antiproliferative activity against human SW620 cells assessed as cell growth at 0.0001 M incubated for 48 hrs by SRB assay relative to control; format: functional; details: read-out: Activity
Calf thymus DNA = experiment: Displacement of ethidium bromide from calf thymus DNA assessed as Stern-Volmer quenching constant upto 85 uM by fluorescence based spectroscopic analysis; format: nucleic-acid assay; details: Bos taurus
MDA-MB-231 [16] = experiment: Growth inhibition against human MDA-MB-231 cells incubated for 48 hrs by sulforhodamine B assay; format: functional
UACC-257 [17] = experiment: Antiproliferative activity against human UACC-257 cells assessed as cell growth at 0.00000001 M incubated for 48 hrs by SRB assay relative to control; format: functional; details: dose 10 nM, read-out: Activity
SF-539 = experiment: Antiproliferative activity against human SF-539 cells assessed as cell growth at 0.00001 M incubated for 48 hrs by SRB assay relative to control; format: functional; details: read-out: Activity
CCRF-CEM [18] = experiment: Antiproliferative activity against human CCRF-CEM cells assessed as cell growth at 0.000001 M incubated for 48 hrs by SRB assay relative to control; format: functional; details: read-out: Activity; how it was run: as §2
KM12 = experiment: Antiproliferative activity against human KM12 cells assessed as cell growth inhibition by measuring lethal concentration incubated for 48 hrs by sulforhodamine B assay; format: functional; details: read-out: LC50 (the source's name)

Row | Structure (SMILES) | growth at 0.1 µM (SN12C) | growth at 10 µM (HT-29) | TGI (NCI-H522) | growth at 0.01 µM (SW-620 [1]) | growth at 100 µM (IGROV-1 [2]) | TGI (UO-31) | GI50 (TK-10) | growth at 10 µM (MDA-MB-231 [3]) | growth at 1 µM (SNB-75) | growth at 100 µM (NCI-H322M [4]) | TGI (HCC 2998) | growth at 100 µM (NCI-H460) | growth at 0.1 µM (SK-MEL-2) | growth at 1 µM (Malme-3M [5]) | growth at 0.01 µM (IGROV-1 [6]) | growth at 1 µM (SW-620 [7]) | TGI (CAKI-1 [8]) | growth at 10 µM (CAKI-1 [9]) | CC50 (DU-145) | growth at 10 µM (NCI/ADR-RES) | further results
1 | c1ccc(Cn2cnc3ccc(-c4nc(-c5ccc6c(c5)ncn6C5CCCCC5)cn5ccnc45)cc32)cc1 | 101% | -48% | 5.09 µM | 100% | 18% | 4.55 µM | 3.52 µM | -63% | 60% | 14% | 3.41 µM | -24% | 90% | 91% | 97% | 108% | > 100 µM | 17% | > 100 µM | -30% | GI50 (NCI-H322M [10]): 3.05 µM; growth at 10 µM (HOP-62): -15%; GI50 (Malme-3M [11]): 2.54 µM; growth at 10 µM (M14): -25%; GI50 (CCRF-CEM [12]): 2.18 µM; GI50 (SNB-19): 4.54 µM; GI50 (SF-268): 2.48 µM; growth at 0.1 µM (SF-295): 92%; growth at 0.1 µM (SW-620 [13]): 105%; growth at 100 µM (UACC-257 [14]): -27%; growth at 100 µM (SW-620 [15]): 7%; KSV (Calf thymus DNA): 0.74 10^4/M; GI50 (MDA-MB-231 [16]): 1.68 µM; growth at 0.01 µM (UACC-257 [17]): 101%; growth at 10 µM (SF-539): -75%; growth at 1 µM (CCRF-CEM [18]): 72%; CC50 (KM12): > 100 µM
2 | COc1ccc(-c2cn3ccnc3c(-c3ccc4ncn(C5CCCCC5)c4c3)n2)cc1 | 100% | -5% | 6.15 µM | 98% | 24% | > 100 µM | 2.99 µM | 12% | 45% | 67% | > 100 µM | 5% | 92% | 53% | 96% | 42% | > 100 µM | 25% | > 100 µM | -4% | GI50 (NCI-H322M [10]): > 100 µM; growth at 10 µM (HOP-62): -1%; GI50 (Malme-3M [11]): 43.1 µM; growth at 10 µM (M14): 9%; GI50 (CCRF-CEM [12]): 1.64 µM; GI50 (SNB-19): 0.836 µM; GI50 (SF-268): 2.38 µM; growth at 0.1 µM (SF-295): 91%; growth at 0.1 µM (SW-620 [13]): 99%; growth at 100 µM (UACC-257 [14]): 55%; growth at 100 µM (SW-620 [15]): 19%; KSV (Calf thymus DNA): 0.82 10^4/M; GI50 (MDA-MB-231 [16]): 2.83 µM; growth at 0.01 µM (UACC-257 [17]): 100%; growth at 10 µM (SF-539): -53%; growth at 1 µM (CCRF-CEM [18]): 59%; CC50 (KM12): > 100 µM
